Experiment [1] can be described thus: Her2 expression decrease, cell viability multiplex – SKBR3 breast tumor cells, AlphaScreen, ATP viability, primary screen (AID 461;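 active = Her2 level under about 52% in both replicate screens, with viability over 70% of control, limit read from the data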;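 as to Her2 level: lower value means less Her2 protein in the cells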;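 as to viability: percent of carrier control wells set as 100% viability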). The settings on record: SKBR3 Her2 protein level, 18-24 h, measured here: SKBR3 viability, ATP luminescence, at 10 µM.
Experiment [2] concerns the target Receptor tyrosine-protein kinase erbB-2 (Homo sapiens) (UniProt P04626). Described as above. The settings on record: 18-24 h, at 10 µM, stronger effect = lower value.
A short description of experiment [3]: reduced viability of SK-BR-3 breast cancer cells – cell-based, 24 h, human, pilot screen (AID 572;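 active = viability at or below 10% of carrier control in both of two separate runs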;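 also: compound exposure lasted between 18 and 24 h rather than exactly 24 h; 100% = carrier-treated control wells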). The settings on record: SK-BR-3 viability, CellTiter-Glo luminescence, at 10 µM, stronger effect = lower value.
A short description of experiment [4]: HUVEC growth inhibition – cell-based, human, primary screen (AID 575;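 active = viability at or below 30% in both replicate assays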;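 also: 100% = median of untreated cell wells with 0.1% DMSO on each plate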). The settings on record: HUVEC proliferation, CellTiter-Glo luminescence, 72 h; at 10 µM; stronger effect = lower value. Put shortly:
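Test system: primary human umbilical vein endothelial cells. Quantity: 1250 cells/well. Compound: single 10 µM dose, 0.1% DMSO, from 5x medium stock. Timing: 72 h treatment at 37 °C. Detection: ATP-based CellTiter-Glo luminescent read. Benchmarks: vehicle and MePR control wells. Format: 384-well plates coated with collagen.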
Background: Cellular ATP, detected with luciferase, serves as a proxy for viable cell number.

Experiment [5] in a line: H69AR cell proliferation blockers – human, duplicate replicates, primary screen (AID 580;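 active = viability at or under a set limit in both replicates, limit being median viability minus 3 SD, cut at about 48% in these data, passing the limit was not always enough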;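 also: 100% = mean luminescence of untreated wells and 0% = no signal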). As to conditions: H69AR lung tumor cells viability, ATP luminescence, 72 h; at 10 µM; stronger effect = lower value.
A short description of experiment [6]: MRP1 drug-resistance reversers in H69AR cells – cell-based, doxorubicin co-treatment, pilot screen (AID 601;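 active = viability loss from added drug above about 55%, and viability with drug at most 40%, in both replicates, limit read from the data, passing the limit was not always enough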). As to conditions: CellTiter-Glo, 72 h, at 10 µM; for differential viability (reversal): stronger effect = higher value.
The nature of experiment [7]: yeast transport mutant growth inhibition pilot in 384-well plates, post-Golgi transport modulator project (AID 636; in the data active = inhibition above about 31%). As to conditions: absorbance 615 nm, about 18 h, stronger effect = higher value.
Experiment [8] is described as follows: growth suppression of yeast trafficking mutant, preliminary HTS, modulators of trafficking downstream of Golgi apparatus project, 1536-format plate, OD 615 nm (AID 637). As to conditions: yeast transport mutant growth, absorbance 615 nm, 18 h; stronger effect = higher value.
The mark [9] stands for this setting: H69AR cells + 2 uM doxorubicin, measured here: viability with 2 uM doxorubicin, stronger effect = lower value.
The mark [10] stands for this setting: H69AR cells, compound alone cytotoxicity.

A word on the viability: it is a read-out of living cells in per cent, often relative to untreated cells. A word on the inhibition: it is the change of the read-out against control, counted positive when it falls.

Calls of active or inactive are those of the source. Rule as the data show it, unless noted: active = inhibition above about 30%; inactive = the rest.

Receptor tyrosine-protein kinase erbB-2 (Homo sapiens), sequence (P04626 whole entry, looked up): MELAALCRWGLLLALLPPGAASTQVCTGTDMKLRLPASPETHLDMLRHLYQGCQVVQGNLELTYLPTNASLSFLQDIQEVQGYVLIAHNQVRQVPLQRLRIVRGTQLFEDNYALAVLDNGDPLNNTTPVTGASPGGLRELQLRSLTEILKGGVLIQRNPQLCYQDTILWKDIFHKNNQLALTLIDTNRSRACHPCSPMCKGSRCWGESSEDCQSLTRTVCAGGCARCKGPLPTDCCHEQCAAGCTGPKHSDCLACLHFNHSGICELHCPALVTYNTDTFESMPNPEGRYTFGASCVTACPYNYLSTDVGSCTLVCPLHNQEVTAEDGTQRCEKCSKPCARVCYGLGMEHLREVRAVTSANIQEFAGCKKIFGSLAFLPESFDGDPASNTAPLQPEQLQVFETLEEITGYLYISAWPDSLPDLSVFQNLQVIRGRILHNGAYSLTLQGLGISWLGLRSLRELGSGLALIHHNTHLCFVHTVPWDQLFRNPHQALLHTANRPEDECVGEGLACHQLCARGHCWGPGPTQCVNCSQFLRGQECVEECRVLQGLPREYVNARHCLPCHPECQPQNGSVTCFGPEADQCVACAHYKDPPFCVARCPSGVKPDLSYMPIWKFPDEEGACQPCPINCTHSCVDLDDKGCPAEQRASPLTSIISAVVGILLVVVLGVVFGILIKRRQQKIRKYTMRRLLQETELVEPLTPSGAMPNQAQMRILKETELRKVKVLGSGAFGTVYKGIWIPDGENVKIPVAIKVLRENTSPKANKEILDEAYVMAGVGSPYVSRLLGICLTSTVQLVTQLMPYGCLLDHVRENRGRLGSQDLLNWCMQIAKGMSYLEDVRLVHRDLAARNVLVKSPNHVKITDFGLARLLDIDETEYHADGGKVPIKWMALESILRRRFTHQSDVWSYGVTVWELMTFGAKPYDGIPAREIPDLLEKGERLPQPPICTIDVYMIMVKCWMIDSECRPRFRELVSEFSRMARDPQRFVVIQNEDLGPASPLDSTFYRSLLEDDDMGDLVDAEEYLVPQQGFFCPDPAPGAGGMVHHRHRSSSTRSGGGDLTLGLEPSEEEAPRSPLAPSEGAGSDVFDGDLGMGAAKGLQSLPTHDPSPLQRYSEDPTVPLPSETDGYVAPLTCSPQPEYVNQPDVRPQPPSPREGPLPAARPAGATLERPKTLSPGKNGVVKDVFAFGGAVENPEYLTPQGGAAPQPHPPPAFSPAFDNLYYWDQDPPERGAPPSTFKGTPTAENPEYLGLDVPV

`Cn1c(SCC(=O)O)nnc1C1CCCCC1`: the viability in experiment [1] is 102%; in experiment [3] it was 102% (inactive); in experiment [4], 99.7% (inactive); in experiment [5], 92.7% (inactive); in experiment [6] (setting [9]), 93.9%; in experiment [6] (setting [10]), 92.7%. Further, the Her2 level in experiment [2] was 110% (inactive). Further, the differential viability (reversal) in experiment [6] (H69AR cells + 2 uM doxorubicin) was -1.2% (inactive). The inhibition in experiment [7] was 0.27% (inactive); in experiment [8], 8.85% (inactive).

Turning to `COc1ccc(C)cc1S(=O)(=O)N(CC(=O)O)c1ccccc1`, the viability in experiment [1] was 118%; in experiment [3], 118% (inactive); in experiment [4] it was 106% (inactive); in experiment [5], 86.1% (inactive); in experiment [6] (setting [9]), 97.2%; in experiment [6] (setting [10]), 86.1%. In addition, in experiment [2], the Her2 level was 114% (inactive). In addition, in experiment [6] (H69AR cells + 2 uM doxorubicin), the differential viability (reversal) is -11.2% (inactive). Further, the inhibition was -2.84% (inactive) in experiment [7] and 4.75% (inactive) in experiment [8].

Turning to `N#C/C(=C(/O)CN1CCOCC1)c1nc2ccccc2s1`, the viability in experiment [1] was 89.5%; in experiment [3], 89.5% (inactive); in experiment [4], 99.3% (inactive); in experiment [5], 106% (inactive); in experiment [6] (setting [9]), 100%; in experiment [6] (setting [10]) it was 106%. Further, the Her2 level in experiment [2] is 145% (inactive). The differential viability (reversal) in experiment [6] (H69AR cells + 2 uM doxorubicin) is 5.77% (inactive). Also, the inhibition in experiment [7] was 2.73% (inactive); in experiment [8], -13.8% (inactive).

Regarding `CCCSc1nc2c(cnn2-c2ccc(Cl)cc2)c(=O)[nH]1`, the viability is 106% in experiment [1]; 106% (inactive) in experiment [3]; 98.1% (inactive) in experiment [4]; 79% (inactive) in experiment [5]; 82.7% in experiment [6] (setting [9]); 79% in experiment [6] (setting [10]). The Her2 level in experiment [2] is 89.5% (inactive). In experiment [6] (H69AR cells + 2 uM doxorubicin), the differential viability (reversal) was -3.71% (inactive). The inhibition in experiment [7] is -6.23% (inactive); in experiment [8], 0.95% (inactive).

For `CCOc1ccc(NC(=O)CN(C)CC(=O)NC2CCCc3ccccc32)cc1OCC` (stereo not given), the viability in experiment [1] is 83%; in experiment [3], 83% (inactive); in experiment [4], 100% (inactive); in experiment [5], 89.9% (inactive); in experiment [6] (setting [9]), 97.3%; in experiment [6] (setting [10]), 89.9%. Also, the Her2 level in experiment [2] is 88.5% (inactive). Besides, the differential viability (reversal) in experiment [6] (H69AR cells + 2 uM doxorubicin) is -7.38% (inactive). The inhibition was -0.38% (inactive) in experiment [7] and 0.33% (inactive) in experiment [8].

Take `O=C(NCc1ccccc1)C1CCCN1S(=O)(=O)c1cccc2cccnc12` (stereo not given): the viability is 94% in experiment [1]; 94% (inactive) in experiment [3]; 93% (inactive) in experiment [4]; 110% (inactive) in experiment [5]; 94.4% in experiment [6] (setting [9]); 110% in experiment [6] (setting [10]). Further, the Her2 level in experiment [2] was 99.5% (inactive). Besides, the differential viability (reversal) in experiment [6] (H69AR cells + 2 uM doxorubicin) was 15.6% (inactive). Also, the inhibition in experiment [7] is -0.53% (inactive); in experiment [8], -0.98% (inactive).

Regarding `Cc1ccc(-n2nnnc2SCC(=O)Nc2c(C)n(C)n(-c3ccccc3)c2=O)cc1`, the viability was 102% in experiment [1]; 102% (inactive) in experiment [3]; 105% (inactive) in experiment [4]; 90.8% (inactive) in experiment [5]; 104% in experiment [6] (setting [9]); 90.8% in experiment [6] (setting [10]). Also, the Her2 level in experiment [2] was 104% (inactive). Further, in experiment [6] (H69AR cells + 2 uM doxorubicin), the differential viability (reversal) is -13.5% (inactive). The inhibition in experiment [7] is 0.8% (inactive); in experiment [8] it was 10.8% (inactive).

For `CCOC(=O)c1c(C)oc2ccc(O)c(CN3CCCCC3)c12`, the viability in experiment [1] was 87.5%; in experiment [3], 87.5% (inactive); in experiment [4], 90.2% (inactive); in experiment [5], 86.9% (inactive); in experiment [6] (setting [9]), 90.7%; in experiment [6] (setting [10]), 86.9%. The Her2 level in experiment [2] was 79.5% (inactive). Moreover, the differential viability (reversal) in experiment [6] (H69AR cells + 2 uM doxorubicin) was -3.83% (inactive). For the same compound, the inhibition is -1.84% (inactive) in experiment [7] and 2.22% (inactive) in experiment [8].

With `CCOC(=O)c1[nH]c2ccccc2c1NC(=O)C(CC)CC`, the viability is 98.5% in experiment [1]; 98.5% (inactive) in experiment [3]; 80.8% (inactive) in experiment [4]; 93.3% (inactive) in experiment [5]; 79.4% in experiment [6] (setting [9]); 93.3% in experiment [6] (setting [10]). Also, the Her2 level in experiment [2] was 99.5% (inactive). In experiment [6] (H69AR cells + 2 uM doxorubicin), the differential viability (reversal) is 13.9% (inactive). Further, the inhibition in experiment [7] is -4.27% (inactive); in experiment [8], 5.5% (inactive).

Consider `Cc1cc(C)n2nc(S(=O)(=O)N(C)Cc3ccccc3)nc2n1`, for which the viability in experiment [1] was 80%; in experiment [3], 80% (inactive); in experiment [4], 122% (inactive); in experiment [5], 93.4% (inactive); in experiment [6] (setting [9]), 89.2%; in experiment [6] (setting [10]), 93.4%. Moreover, in experiment [2], the Her2 level was 91% (inactive). Moreover, the differential viability (reversal) in experiment [6] (H69AR cells + 2 uM doxorubicin) was 4.15% (inactive). Also, the inhibition in experiment [7] is -7.16% (inactive); in experiment [8], -5.67% (inactive).

For the compound `CC(C)CNS(=O)(=O)c1ccc(OCC(=O)Nc2ccc3c(c2)OCO3)c(Cl)c1`, the viability in experiment [1] was 89.5%; in experiment [3], 89.5% (inactive); in experiment [4], 58.6% (inactive); in experiment [5], 66.7% (inactive); in experiment [6] (setting [9]) it was 69%; in experiment [6] (setting [10]), 66.7%. In addition, in experiment [2], the Her2 level was 66% (inactive). Moreover, in experiment [6] (H69AR cells + 2 uM doxorubicin), the differential viability (reversal) was -2.31% (inactive). Moreover, the inhibition was -5.39% (inactive) in experiment [7] and -0.67% (inactive) in experiment [8].

Regarding `CCOC(=O)N1CCN(CC(O)COc2ccccc2C(C)CC)CC1` (stereo not given), the viability in experiment [1] was 104%; in experiment [3], 104% (inactive); in experiment [4], 99% (inactive); in experiment [5] it was 94.7% (inactive); in experiment [6] (setting [9]) it was 93.2%; in experiment [6] (setting [10]), 94.7%. The Her2 level in experiment [2] is 92.5% (inactive). In addition, the differential viability (reversal) in experiment [6] (H69AR cells + 2 uM doxorubicin) is 1.52% (inactive). Further, the inhibition is 31.6% (active) in experiment [7] and 29.2% (inactive) in experiment [8].

Consider `COC(=O)C1=C(C)OC(N)=C(C#N)C1c1c(C)nn(-c2ccccc2)c1Cl` (stereo not given), for which the viability in experiment [1] is 89%; in experiment [3] it was 89% (inactive); in experiment [4] it was 70.7% (inactive); in experiment [5], 79.7% (inactive); in experiment [6] (setting [9]) it was 86.7%; in experiment [6] (setting [10]), 79.7%. Also, the Her2 level in experiment [2] is 118% (inactive). In addition, the differential viability (reversal) in experiment [6] (H69AR cells + 2 uM doxorubicin) was -6.99% (inactive). Also, the results for the inhibition in experiment [7] and in experiment [8] were -0.27% (inactive) and 16.6% (inactive), respectively.

Regarding `CCc1cc(=O)oc2c(CN3CCN(C)CC3)c(O)c(Cl)cc12`, the viability in experiment [1] was 107%; in experiment [3] it was 107% (inactive); in experiment [4], 92.6% (inactive); in experiment [5], 98.4% (inactive); in experiment [6] (setting [9]), 91.8%; in experiment [6] (setting [10]), 98.4%. Further, in experiment [2], the Her2 level is 93.5% (inactive). Besides, the differential viability (reversal) in experiment [6] (H69AR cells + 2 uM doxorubicin) was 6.53% (inactive). The inhibition in experiment [7] is -2.5% (inactive); in experiment [8], -3.61% (inactive).

The values above are taken from PubChem BioAssay.
